Measurements: ChEMBL document CHEMBL1142787, “Bicyclic nucleoside inhibitors of Varicella-Zoster virus: the effect of branching in the p-alkylphenyl side chain” (Bioorg Med Chem Lett, 2005)

What was measured:
[1] = system: HEL (human embryonic lung fibroblasts); test: Cytotoxic concentration required to inhibit Hel cell growth by using DMSO as solvent
[2] = Effective concentration required to reduce Varicella Zoster virus OKA plaque formation by using DMSO as solvent; format: functional, Human alphaherpesvirus 3
[3] = Effective concentration required to reduce thymidine kinase-Varicella Zoster virus YS/R plaque formation by using DMSO as solvent; format: functional, Human alphaherpesvirus 3
[4] = Minimal cytotoxic concentration required to alter microscopically detectable cell morphology; format: functional
Procedure, shortened: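 Cell morphology scored by microscopy; compounds dissolved in neat DMSO, then diluted in biological media to stock solutions of ca. 50–200 μM with 1% DMSO; MCC recorded as the minimal concentration that alters microscopically detectable morphology.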

## Nc1nc2c(ncn2COCCO)c(=O)[nH]1 [ACYCLOVIR]
[1]
  CC50: > 400 µM
[2]
  EC50: 1.5 µM
[3]
  EC50: 53 µM
[4]
  MCC: > 200 µM
